Results reported in PMC3589814 (Journal of molecular biology, 2012).

Legend:
Test in all cases: isothermal titration calorimetry
Assay type in all cases: binding
[1] = molecular target: ScRR1 (Saccharomyces cerevisiae, UniProt P21524, Q288A)
How it was run: (§1)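 Yeast RR1 (wild type or loop 2 mutant) in the ITC cell at 25 °C, in 50 mM Hepes pH 7.0 with 5 mM MgCl₂, 5 mM DTT and 5% glycerol (20 µM protein for wild type). Titrant was 0.5 mM dGTP. For ADP binding the protein was pre-saturated with dGTP (500 µM); for CDP binding it was pre-saturated with AMPPNP. Blank-corrected heats were fitted to a one-site model, and Kd was taken from the association constant.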

[2] = molecular target: ScRR1 (Saccharomyces cerevisiae, UniProt P21524, R293A)
Chain of ScRR1 (Saccharomyces cerevisiae, UniProt P21524, R293A) (P21524 whole entry R293A): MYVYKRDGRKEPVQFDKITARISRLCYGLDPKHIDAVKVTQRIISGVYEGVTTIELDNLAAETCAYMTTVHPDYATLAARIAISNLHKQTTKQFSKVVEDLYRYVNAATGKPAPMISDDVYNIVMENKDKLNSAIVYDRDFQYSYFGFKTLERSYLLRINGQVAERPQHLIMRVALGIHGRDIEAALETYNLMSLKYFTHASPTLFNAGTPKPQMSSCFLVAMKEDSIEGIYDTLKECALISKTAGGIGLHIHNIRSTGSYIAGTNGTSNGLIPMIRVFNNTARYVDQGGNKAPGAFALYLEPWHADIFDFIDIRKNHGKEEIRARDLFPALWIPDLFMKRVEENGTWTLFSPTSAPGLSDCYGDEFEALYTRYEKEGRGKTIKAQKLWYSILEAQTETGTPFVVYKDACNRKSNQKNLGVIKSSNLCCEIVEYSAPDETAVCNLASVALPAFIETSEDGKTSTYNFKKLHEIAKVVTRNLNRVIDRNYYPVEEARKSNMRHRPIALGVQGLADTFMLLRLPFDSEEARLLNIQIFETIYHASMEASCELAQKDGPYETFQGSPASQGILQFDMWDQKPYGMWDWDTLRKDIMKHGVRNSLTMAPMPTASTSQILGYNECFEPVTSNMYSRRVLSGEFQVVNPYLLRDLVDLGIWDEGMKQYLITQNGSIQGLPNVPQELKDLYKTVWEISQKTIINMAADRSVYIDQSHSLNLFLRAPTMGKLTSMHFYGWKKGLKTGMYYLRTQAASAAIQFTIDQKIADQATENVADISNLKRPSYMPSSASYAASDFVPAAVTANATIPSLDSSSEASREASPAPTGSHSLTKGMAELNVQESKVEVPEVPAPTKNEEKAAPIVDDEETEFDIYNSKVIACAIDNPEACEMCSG
How it was run: as §1

[3] = molecular target: T1, ScRR1 (Saccharomyces cerevisiae, UniProt P21524)
T1 sequence (P21524 1-888): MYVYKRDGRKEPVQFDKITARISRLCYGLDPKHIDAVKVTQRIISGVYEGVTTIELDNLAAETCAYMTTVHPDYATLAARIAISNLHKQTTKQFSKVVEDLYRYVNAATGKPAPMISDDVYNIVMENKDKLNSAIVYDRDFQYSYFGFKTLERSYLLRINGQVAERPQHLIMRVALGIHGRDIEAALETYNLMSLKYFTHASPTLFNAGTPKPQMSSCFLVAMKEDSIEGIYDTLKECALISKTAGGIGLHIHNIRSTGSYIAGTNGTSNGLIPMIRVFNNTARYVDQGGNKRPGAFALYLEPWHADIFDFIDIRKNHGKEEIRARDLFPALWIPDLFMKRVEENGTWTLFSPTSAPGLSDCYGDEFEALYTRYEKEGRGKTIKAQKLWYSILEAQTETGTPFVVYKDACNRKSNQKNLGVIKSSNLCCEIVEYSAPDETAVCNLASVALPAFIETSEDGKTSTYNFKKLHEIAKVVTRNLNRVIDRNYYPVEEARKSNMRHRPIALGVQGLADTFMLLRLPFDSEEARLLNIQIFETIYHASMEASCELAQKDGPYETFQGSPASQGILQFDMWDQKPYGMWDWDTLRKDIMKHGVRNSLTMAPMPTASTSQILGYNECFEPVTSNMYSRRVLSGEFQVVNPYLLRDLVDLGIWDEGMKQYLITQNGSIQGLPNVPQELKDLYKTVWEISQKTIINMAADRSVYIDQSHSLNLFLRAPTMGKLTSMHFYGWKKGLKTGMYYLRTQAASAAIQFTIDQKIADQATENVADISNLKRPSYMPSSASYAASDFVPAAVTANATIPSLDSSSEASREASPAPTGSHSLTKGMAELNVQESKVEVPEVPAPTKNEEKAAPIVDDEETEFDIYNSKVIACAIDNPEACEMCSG
How it was run: as §1

Chain of ScRR1 (Saccharomyces cerevisiae, UniProt P21524, Q288A) (P21524 whole entry Q288A): as the sequence (P21524 whole entry R293A) above, with Q288A, A293R counted along it

Kd [1]: 520 nM | Kd [2]: 570 nM | Kd [3]: 270 nM
SMILES: Nc1nc2c(ncn2[C@H]2C[C@H](O)[C@@H](COP(=O)(O)OP(=O)(O)OP(=O)(O)O)O2)c(=O)[nH]1 [dGTP]
